Experimental data from ChEMBL document CHEMBL1629503, “Novel conformationally restricted triazole derivatives with potent antifungal activity” (2010).
Values after ≈ are worked out from the molar mass of the structure shown.

Columns and labels:
Assay type in all cases: functional
Aspergillus fumigatus = assay: Antifungal activity against Aspergillus fumigatus after 7 days by serial dilution method; settings: 168 h
Outline: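 Mould susceptibility by NCCLS serial dilution in 96-well plates, using MOPS-buffered (0.165 M) RPMI 1640 medium. Compounds were dissolved in DMSO and serially diluted in medium. Isolates were from ATCC or clinical sources. The endpoint MIC80 is the lowest concentration giving turbidity […] of control growth.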

Candida albicans = assay: Antifungal activity against Candida albicans after 24 hrs by serial dilution method
Outline: (§1)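 Broth microdilution MIC per NCCLS recommendations in 96-well plates, using RPMI 1640 buffered with 0.165 M MOPS. Strains were ATCC or clinical isolates. Compounds were dissolved in DMSO and serially diluted in medium. Yeasts were incubated at 35 °C and growth was read at 24 h. MIC80 is the lowest concentration giving […] of control growth (turbidity).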

Candida tropicalis = assay: Antifungal activity against Candida tropicalis after 24 hrs by serial dilution method; outline: as §1
Cryptococcus neoformans = assay: Antifungal activity against Cryptococcus neoformans after 72 hrs by serial dilution method
Outline: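 Yeast MIC by NCCLS serial microdilution in RPMI 1640 with 0.165 M MOPS, using an ATCC strain or clinical isolate. Test agents came from DMSO stocks diluted in medium. Incubation was at 35 °C with the read at 72 h. MIC80 is the lowest concentration at which turbidity was […] of drug-free control growth.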

Candida parapsilosis = assay: Antifungal activity against Candida parapsilosis after 24 hrs by serial dilution method; settings: Lodderomyces parapsilosis; outline: as §1
Kluyveromyces marxianus = assay: Antifungal activity against Candida kefyr after 24 hrs by serial dilution method; outline: as §1
Trichophyton rubrum = assay: Antifungal activity against Trichophyton rubrum after 7 days by serial dilution method; settings: 168 h
Outline: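 Dermatophyte MIC by NCCLS-based serial dilution in 96-well plates, in RPMI 1640 buffered with 0.165 M MOPS. Compounds were dissolved in DMSO and diluted in growth medium. Incubation was at 28 °C. Strain was ATCC or clinical isolate. MIC80 is the lowest concentration reducing turbidity to […] of growth control.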

With `CN(CC(O)(Cn1cncn1)c1ccc(F)cc1F)C1CCN(Cc2ccc(Cl)c(Cl)c2)CC1` (stereo not given) the MIC80 (Aspergillus fumigatus) was 4 µg/mL (≈ 7.84 µM), the MIC80 (Candida albicans) was 0.0625 µg/mL (≈ 0.122 µM) and the MIC80 (Candida tropicalis) was 0.0625 µg/mL (≈ 0.122 µM). The MIC80 (Cryptococcus neoformans) was 0.25 µg/mL (≈ 0.49 µM), the MIC80 (Candida parapsilosis) was 0.0625 µg/mL (≈ 0.122 µM) and the MIC80 (Kluyveromyces marxianus) was 0.25 µg/mL (≈ 0.49 µM). The MIC80 (Trichophyton rubrum) was 0.25 µg/mL (≈ 0.49 µM).

In the case of `CN(CC(O)(Cn1cncn1)c1ccc(F)cc1F)C1CCN(Cc2ccccc2)CC1` (stereo not given), the MIC80 (Aspergillus fumigatus) is reported as 64 µg/mL (≈ 145 µM), the MIC80 (Candida albicans) is reported as 0.25 µg/mL (≈ 0.566 µM) and the MIC80 (Candida tropicalis) is reported as 1 µg/mL (≈ 2.26 µM). The MIC80 (Cryptococcus neoformans) was 1 µg/mL (≈ 2.26 µM), the MIC80 (Candida parapsilosis) was 0.25 µg/mL (≈ 0.566 µM) and the MIC80 (Kluyveromyces marxianus) was 1 µg/mL (≈ 2.26 µM). It also gave an MIC80 (Trichophyton rubrum) of 1 µg/mL (≈ 2.26 µM).

For `CN(CC(O)(Cn1cncn1)c1ccc(F)cc1F)C1CCN(Cc2ccc([N+](=O)[O-])cc2)CC1` (stereo not given), the MIC80 (Aspergillus fumigatus) was 4 µg/mL (≈ 8.22 µM), the MIC80 (Candida albicans) was 0.0625 µg/mL (≈ 0.128 µM) and the MIC80 (Candida tropicalis) was 0.25 µg/mL (≈ 0.514 µM). It also gave an MIC80 (Cryptococcus neoformans) of 0.25 µg/mL (≈ 0.514 µM), an MIC80 (Candida parapsilosis) of 0.0625 µg/mL (≈ 0.128 µM) and an MIC80 (Kluyveromyces marxianus) of 1 µg/mL (≈ 2.06 µM). It also gave an MIC80 (Trichophyton rubrum) of 0.25 µg/mL (≈ 0.514 µM).

In the case of `CN(CC(O)(Cn1cncn1)c1ccc(F)cc1F)C1CCN(Cc2ccc(Br)cc2)CC1` (stereo not given), the MIC80 (Aspergillus fumigatus) is reported as 4 µg/mL (≈ 7.69 µM), the MIC80 (Candida albicans) is reported as 0.0625 µg/mL (≈ 0.12 µM) and the MIC80 (Candida tropicalis) is reported as 0.25 µg/mL (≈ 0.48 µM). It also gave an MIC80 (Cryptococcus neoformans) of 0.25 µg/mL (≈ 0.48 µM), an MIC80 (Candida parapsilosis) of 0.0625 µg/mL (≈ 0.12 µM) and an MIC80 (Kluyveromyces marxianus) of 1 µg/mL (≈ 1.92 µM). The MIC80 (Trichophyton rubrum) was 0.25 µg/mL (≈ 0.48 µM).

`CN(CC(O)(Cn1cncn1)c1ccc(F)cc1F)C1CCN(Cc2ccccc2Cl)CC1` (stereo not given) showed an MIC80 (Aspergillus fumigatus) of 4 µg/mL (≈ 8.4 µM), an MIC80 (Candida albicans) of 0.25 µg/mL (≈ 0.525 µM) and an MIC80 (Candida tropicalis) of 0.25 µg/mL (≈ 0.525 µM). It also gave an MIC80 (Cryptococcus neoformans) of 0.25 µg/mL (≈ 0.525 µM), an MIC80 (Candida parapsilosis) of 0.0625 µg/mL (≈ 0.131 µM) and an MIC80 (Kluyveromyces marxianus) of 1 µg/mL (≈ 2.1 µM). The MIC80 (Trichophyton rubrum) was 1 µg/mL (≈ 2.1 µM).

Compound `CN(CC(O)(Cn1cncn1)c1ccc(F)cc1F)C1CCN(Cc2ccc(Cl)cc2Cl)CC1` (stereo not given) has an MIC80 (Aspergillus fumigatus) of 4 µg/mL (≈ 7.84 µM), an MIC80 (Candida albicans) of 0.0625 µg/mL (≈ 0.122 µM) and an MIC80 (Candida tropicalis) of 0.0625 µg/mL (≈ 0.122 µM). It also gave an MIC80 (Cryptococcus neoformans) of 0.25 µg/mL (≈ 0.49 µM), an MIC80 (Candida parapsilosis) of 0.0625 µg/mL (≈ 0.122 µM) and an MIC80 (Kluyveromyces marxianus) of 0.25 µg/mL (≈ 0.49 µM). The MIC80 (Trichophyton rubrum) was 0.25 µg/mL (≈ 0.49 µM).

Work on `CN(CC(O)(Cn1cncn1)c1ccc(F)cc1F)C1CCN(Cc2cccc(Cl)c2)CC1` (stereo not given) yielded an MIC80 (Aspergillus fumigatus) of 1 µg/mL (≈ 2.1 µM), an MIC80 (Candida albicans) of 0.0625 µg/mL (≈ 0.131 µM) and an MIC80 (Candida tropicalis) of 0.25 µg/mL (≈ 0.525 µM). For the same compound, the MIC80 (Cryptococcus neoformans) was 0.0625 µg/mL (≈ 0.131 µM), the MIC80 (Candida parapsilosis) was 0.0625 µg/mL (≈ 0.131 µM) and the MIC80 (Kluyveromyces marxianus) was 1 µg/mL (≈ 2.1 µM). For the same compound, the MIC80 (Trichophyton rubrum) was 0.25 µg/mL (≈ 0.525 µM).

Work on `CN(CC(O)(Cn1cncn1)c1ccc(F)cc1F)C1CCN(Cc2ccc(C#N)cc2)CC1` (stereo not given) yielded an MIC80 (Aspergillus fumigatus) of 1 µg/mL (≈ 2.14 µM), an MIC80 (Candida albicans) of 0.0625 µg/mL (≈ 0.134 µM) and an MIC80 (Candida tropicalis) of 0.25 µg/mL (≈ 0.536 µM). The MIC80 (Cryptococcus neoformans) was 0.0625 µg/mL (≈ 0.134 µM), the MIC80 (Candida parapsilosis) was 0.25 µg/mL (≈ 0.536 µM) and the MIC80 (Kluyveromyces marxianus) was 0.0625 µg/mL (≈ 0.134 µM). For the same compound, the MIC80 (Trichophyton rubrum) was 0.0625 µg/mL (≈ 0.134 µM).

Compound `CN(CC(O)(Cn1cncn1)c1ccc(F)cc1F)C1CCN(Cc2cccc(Br)c2)CC1` (stereo not given) has an MIC80 (Aspergillus fumigatus) of 1 µg/mL (≈ 1.92 µM), an MIC80 (Candida albicans) of 0.0625 µg/mL (≈ 0.12 µM) and an MIC80 (Candida tropicalis) of 0.0625 µg/mL (≈ 0.12 µM). It also gave an MIC80 (Cryptococcus neoformans) of 0.25 µg/mL (≈ 0.48 µM), an MIC80 (Candida parapsilosis) of 0.0625 µg/mL (≈ 0.12 µM) and an MIC80 (Kluyveromyces marxianus) of 0.25 µg/mL (≈ 0.48 µM). The MIC80 (Trichophyton rubrum) was 0.25 µg/mL (≈ 0.48 µM).

With `CN(CC(O)(Cn1cncn1)c1ccc(F)cc1F)C1CCN(Cc2ccccc2F)CC1` (stereo not given) the MIC80 (Aspergillus fumigatus) was 16 µg/mL (≈ 34.8 µM), the MIC80 (Candida albicans) was 0.25 µg/mL (≈ 0.544 µM) and the MIC80 (Candida tropicalis) was 0.25 µg/mL (≈ 0.544 µM). For the same compound, the MIC80 (Cryptococcus neoformans) was 0.25 µg/mL (≈ 0.544 µM), the MIC80 (Candida parapsilosis) was 0.25 µg/mL (≈ 0.544 µM) and the MIC80 (Kluyveromyces marxianus) was 0.25 µg/mL (≈ 0.544 µM). The MIC80 (Trichophyton rubrum) was 1 µg/mL (≈ 2.18 µM).

`CN(CC(O)(Cn1cncn1)c1ccc(F)cc1F)C1CCN(Cc2ccc(F)cc2)CC1` (stereo not given) was tested, and the MIC80 (Aspergillus fumigatus) was 16 µg/mL (≈ 34.8 µM), the MIC80 (Candida albicans) was 0.25 µg/mL (≈ 0.544 µM) and the MIC80 (Candida tropicalis) was 0.25 µg/mL (≈ 0.544 µM). For the same compound, the MIC80 (Cryptococcus neoformans) was 0.25 µg/mL (≈ 0.544 µM), the MIC80 (Candida parapsilosis) was 0.25 µg/mL (≈ 0.544 µM) and the MIC80 (Kluyveromyces marxianus) was 0.25 µg/mL (≈ 0.544 µM). It also gave an MIC80 (Trichophyton rubrum) of 1 µg/mL (≈ 2.18 µM).

In the case of `COc1cccc(CN2CCC(N(C)CC(O)(Cn3cncn3)c3ccc(F)cc3F)CC2)c1` (stereo not given), the MIC80 (Aspergillus fumigatus) is reported as 64 µg/mL (≈ 136 µM), the MIC80 (Candida albicans) is reported as 0.25 µg/mL (≈ 0.53 µM) and the MIC80 (Candida tropicalis) is reported as 0.25 µg/mL (≈ 0.53 µM). It also gave an MIC80 (Cryptococcus neoformans) of 0.25 µg/mL (≈ 0.53 µM), an MIC80 (Candida parapsilosis) of 0.25 µg/mL (≈ 0.53 µM) and an MIC80 (Kluyveromyces marxianus) of 0.25 µg/mL (≈ 0.53 µM). It also gave an MIC80 (Trichophyton rubrum) of 1 µg/mL (≈ 2.12 µM).

`Cc1ccccc1CN1CCC(N(C)CC(O)(Cn2cncn2)c2ccc(F)cc2F)CC1` (stereo not given) showed an MIC80 (Aspergillus fumigatus) of 64 µg/mL (≈ 140 µM), an MIC80 (Candida albicans) of 0.0625 µg/mL (≈ 0.137 µM) and an MIC80 (Candida tropicalis) of 0.25 µg/mL (≈ 0.549 µM). For the same compound, the MIC80 (Cryptococcus neoformans) was 0.25 µg/mL (≈ 0.549 µM), the MIC80 (Candida parapsilosis) was 0.25 µg/mL (≈ 0.549 µM) and the MIC80 (Kluyveromyces marxianus) was 0.25 µg/mL (≈ 0.549 µM). The MIC80 (Trichophyton rubrum) was 1 µg/mL (≈ 2.2 µM).

`CC(C)c1ccc(CN2CCC(N(C)CC(O)(Cn3cncn3)c3ccc(F)cc3F)CC2)cc1` (stereo not given) showed an MIC80 (Aspergillus fumigatus) of 16 µg/mL (≈ 33.1 µM), an MIC80 (Candida albicans) of 0.0156 µg/mL (≈ 0.0323 µM) and an MIC80 (Candida tropicalis) of 0.25 µg/mL (≈ 0.517 µM). The MIC80 (Cryptococcus neoformans) was 0.25 µg/mL (≈ 0.517 µM), the MIC80 (Candida parapsilosis) was 0.25 µg/mL (≈ 0.517 µM) and the MIC80 (Kluyveromyces marxianus) was 0.25 µg/mL (≈ 0.517 µM). The MIC80 (Trichophyton rubrum) was 0.25 µg/mL (≈ 0.517 µM).

In the case of `OC(Cn1cncn1)(Cn1cncn1)c1ccc(F)cc1F` [FLUCONAZOLE], the MIC80 (Aspergillus fumigatus) is reported as over 64 µg/mL, the MIC80 (Candida albicans) is reported as 0.25 µg/mL (≈ 0.816 µM) and the MIC80 (Candida tropicalis) is reported as 1 µg/mL (≈ 3.27 µM). For the same compound, the MIC80 (Cryptococcus neoformans) was 0.0625 µg/mL (≈ 0.204 µM), the MIC80 (Candida parapsilosis) was 0.25 µg/mL (≈ 0.816 µM) and the MIC80 (Kluyveromyces marxianus) was 1 µg/mL (≈ 3.27 µM). The MIC80 (Trichophyton rubrum) was 1 µg/mL (≈ 3.27 µM).
